From PubChem BioAssay
TRPC6 act – activators of mouse TRPC6 channel; Q61143; HEK293-TRPC6 membrane potential dye fluorescence; hits give high values; B-score at 10 µM; hit rate 0.13% among 310,000;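 active = B-score of the integrated fluorescence ratio above library mean plus 3 SD, and starting fluorescence ratio within library mean plus 5 SD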;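 note: higher score means more depolarization so channel activation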
Target sequence (Q61143 whole entry, looked up): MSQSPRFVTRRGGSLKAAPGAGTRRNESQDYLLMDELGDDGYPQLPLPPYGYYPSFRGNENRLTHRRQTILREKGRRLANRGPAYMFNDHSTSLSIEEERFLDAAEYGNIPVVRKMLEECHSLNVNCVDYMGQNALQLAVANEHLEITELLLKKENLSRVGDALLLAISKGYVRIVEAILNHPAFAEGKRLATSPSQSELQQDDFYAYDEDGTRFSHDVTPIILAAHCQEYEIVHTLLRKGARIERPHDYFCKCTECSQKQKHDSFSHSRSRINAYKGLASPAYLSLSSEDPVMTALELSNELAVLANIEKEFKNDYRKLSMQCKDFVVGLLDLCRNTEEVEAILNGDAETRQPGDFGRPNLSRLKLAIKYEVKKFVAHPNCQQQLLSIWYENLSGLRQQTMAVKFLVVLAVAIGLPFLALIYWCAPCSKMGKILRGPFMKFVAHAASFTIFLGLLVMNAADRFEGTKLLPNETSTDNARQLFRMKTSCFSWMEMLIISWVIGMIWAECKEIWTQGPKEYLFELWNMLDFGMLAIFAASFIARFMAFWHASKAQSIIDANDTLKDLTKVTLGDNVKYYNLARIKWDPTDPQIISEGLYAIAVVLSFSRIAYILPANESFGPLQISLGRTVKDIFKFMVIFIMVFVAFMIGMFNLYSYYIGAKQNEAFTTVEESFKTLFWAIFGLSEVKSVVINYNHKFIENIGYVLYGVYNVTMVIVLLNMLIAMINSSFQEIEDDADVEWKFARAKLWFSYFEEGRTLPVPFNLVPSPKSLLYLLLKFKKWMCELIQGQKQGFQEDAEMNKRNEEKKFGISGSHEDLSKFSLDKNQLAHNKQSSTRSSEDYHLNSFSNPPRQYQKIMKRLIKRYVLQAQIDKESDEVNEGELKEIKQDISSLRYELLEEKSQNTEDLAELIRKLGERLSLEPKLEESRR
TRPC6 inhibitor – inhibitors of mouse TRPC6 channel. Q61143. HEK293-TRPC6, membrane potential dye, ACh-evoked depolarization; hits give low values. B-score at 10 µM. hit rate 1.1% among 310,000;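 active = B-score under library mean minus 3 SD, initial fluorescence not abnormally high, positive integrated signal ratio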;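 note: B-score derived from integrated fluorescence ratio over the kinetic read; more negative B-score means stronger inhibition of depolarization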
TRPC4 PAM – TRPC4 (mouse) allosteric potentiation | Q9QUQ5 | AID 2227 | B-score at 10 µM | HEK293 TRPC4beta/mu-opioid, DAMGO EC20, Fluo-4 Ca2+ flux; hits give high values | hit rate 0.42% among 310,000;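 active = B-score of calcium response area above 5 SD of library B-scores, with initial fluorescence ratio within 5 SD of library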;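 note: B-score of integrated fluorescence ratio over time as area under calcium response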
TRPC4 inh – inhibitors of mouse TRPC4 channel | Q9QUQ5 | B-score at 10 µM | hit rate 0.39% among 300,000 | HEK293 TRPC4beta/mu-opioid, DAMGO-evoked Fluo4 calcium flux; hits give low values;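 active = B-score over 3 SD under the library average, no early fluorescence shift, positive overall ratio signal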
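material = TRPC4beta/mu-opioid receptor HEK293 cell line | probe or stimulus = sequential submaximal and maximal DAMGO stimulation | compound dosing = one concentration per compound | measured by = Fluo4 Ca2+ flux fluorescence | evaluation = integrated fluorescence ratio relative to baseline, converted to per-well B score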
TRPC4 act – activators of mouse TRPC4 channel. Q9QUQ5. HEK293 TRPC4beta/mu-opioid, Fluo4 calcium fluorescence; hits give high values. AID 2237. hit rate 0.49% among 310,000. B-score at 10 µM;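 active = B-score above 5 SD of library B-scores, and initial fluorescence ratio not above library mean plus 5 SD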;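 note: positive B-score marks a calcium rise read as TRPC4 activation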
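system = HEK293 cells stably co-expressing mouse TRPC4beta and mu-opioid receptor | schedule = Fluo4 dye loading 45 min at room temperature, 110 s recording | measure = B-scored integrated calcium fluorescence ratio | signal = Fluo4 calcium-sensitive dye fluorescence, kinetic, 1 Hz baseline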
TRPC4 spec 2 – mouse TRPC4 off-target activity of TRPC6 inhibitors, second screen; shares compounds with TRPC6 inhibitor; HEK293 TRPC4/MOR, membrane potential dye fluorescence; channel activated by saturating DAMGO dose; inhibition, % at 10 µM; hit rate 42% among 920;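 active = compounds whose fluorescence signal differed from control wells by over 3 SD, either direction, in both duplicate plates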
TRPC4 spec – mouse TRPC4 off-target activity of TRPC6 inhibitors; shares compounds with TRPC6 inhibitor; activity change, negative = inhibition, % at 10 µM; HEK293 TRPC4/mu-opioid, membrane potential fluorescence; AID 2777; hit rate 61% among 920;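 active = rise or fall in signal beyond 3 SD of buffer-only wells in both replicate plates, either sign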;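 note: integrated kinetic ratio of fluorescence range over baseline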
HEK293 MPD ctr 2-1 – second counter-screen for TRPC6 inhibitors: parental HEK293 cells; shares compounds with TRPC6 inhibitor; parental HEK293 membrane potential dye fluorescence; maximal acetylcholine challenge after compound addition; signal change vs control, % at 10 µM; hit rate 31% among 920; AID 2779;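 active = membrane potential signal moving either way by over 3 SD of the maximum-effect control, in both duplicate plates, meaning non-specific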
HEK293 MPD ctr-1 – counter-screen for TRPC6 inhibitors: effect in parental HEK293 cells. shares compounds with TRPC6 inhibitor. parental HEK293 membrane potential dye fluorescence. membrane potential signal change, % at 10 µM. hit rate 60% among 920. AID 2780;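 active = membrane potential signal shifting up or down by more than 3 SD of buffer-only wells, on both duplicate plates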
HEK293 MPD ctr-2 – checks TRPC6 modulator effects in parental HEK293 cells | AID 488924 | membrane potential dye fluorescence | hit rate 51% among 2,400 | membrane potential signal change, % at 10 µM | shares compounds with TRPC6 inhibitor;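 active = membrane potential signal moves up or down beyond 5 SD from buffer-only wells, on both duplicate plates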
HEK293 MPD ctr 2-2 – second check of TRPC6 modulator effects in parental HEK293 cells; membrane potential dye fluorescence; after compound, maximal acetylcholine stimulation; hit rate 14% among 2,400; inhibition, % at 10 µM; shares compounds with TRPC6 inhibitor;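 active = membrane potential signal drops by more than 5 SD from the mean control signal, in both duplicate plates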;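 note: plate controls were acetylcholine ECmax control wells for no effect and buffer only wells for full effect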
TRPC4 ctr mod – tests whether TRPC6 modulators also affect mouse TRPC4; shares compounds with TRPC6 inhibitor; HEK293 TRPC4/mu-opioid, membrane potential fluorescence; percent change from control (negative = decrease, positive = increase), % at 10 µM; hit rate 69% among 2,400; AID 488927;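 active = membrane potential signal moved up or down beyond 5 SD of buffer control wells, in both duplicate plates, actives on both sides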;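 note: plate controls were assay buffer wells for no effect and DAMGO maximal-effect wells for full effect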
TRPC4 ctr inh 2 – second check of whether TRPC6 modulators also affect mouse TRPC4; shares compounds with TRPC6 inhibitor; HEK293 TRPC4/mu-opioid, membrane potential dye fluorescence; stimulated with maximal-effect DAMGO; inhibition, % at 10 µM; hit rate 55% among 2,400;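 active = drop in membrane potential signal beyond 5 SD of the control wells in both duplicate plates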;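 note: TRPC4 counter screen for TRPC6 hits run under conditions tuned for TRPC6 not TRPC4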
TRPC6 inh conf – confirmation of mouse TRPC6 inhibitors; shares compounds with TRPC6 inhibitor; AID 488960; HEK293-TRPC6, membrane potential dye, ACh-evoked depolarization; hit rate 43% among 3,300; inhibition, % at 10 µM;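 active = fluorescence ratio falls more than 5 SD below the full-stimulation control mean, in both duplicate runs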;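 note: integrated fluorescence ratio of peak minus minimum over baseline after agonist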
TRPC6 act conf – mouse TRPC6 activator confirmation. shares compounds with TRPC6 inhibitor. HEK293-TRPC6 membrane potential dye fluorescence, FDSS. activation, % at 10 µM. hit rate 11% among 2,800. AID 488961;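 active = ratio signal rise beyond 5 SD above unstimulated control wells' mean, seen in both duplicate runs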;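 note: plate controls were buffer EC0 wells for no effect and acetylcholine ECmax response for full effect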
* hit, by the source's call; i = inactive; . = not tested or not shown. The list is not random: actives were taken first. Their share in the collection is about 2.3%.

SMILES	TRPC6 act	TRPC6 inhibitor	TRPC4 PAM	TRPC4 inh	TRPC4 act	HEK293 MPD ctr-2	HEK293 MPD ctr 2-2	TRPC4 ctr mod	TRPC4 ctr inh 2	TRPC6 inh conf	TRPC6 act conf	others
COc1ccc(-c2nc(NCCCN(C)C)c3ccccc3n2)cc1	i	-6.7*	i	i	i	.	.	.	.	85%*	i	TRPC4 spec 2=55%*;TRPC4 spec=-32%*;HEK293 MPD ctr 2-1=i;HEK293 MPD ctr-1=-387%*
CCOC(=O)c1c(C)oc2c1c(C=NCCO)c(O)c1ccccc12	i	i	i	i	i	.	.	.	.	.	.
CCOC(=O)c1c(NC(=O)c2cccc(N3C(=O)CCC3=O)c2)sc2c1CCN(CC)C2	i	-6.3*	i	i	i	i	i	i	28%*	i	i
CN(C)c1cc[n+](CC(=O)c2ccc(-c3ccccc3)cc2)cc1	i	-7.7*	i	i	i	.	.	.	.	i	.	TRPC4 spec 2=i;TRPC4 spec=-0.5%*;HEK293 MPD ctr 2-1=47%*;HEK293 MPD ctr-1=3.3%*
CCN(CC(=O)Nc1c(F)cccc1F)C(=O)CCOc1ccccc1	i	i	i	i	i	.	.	.	.	.	.
O=[N+]([O-])c1ccc(NC(=S)NCCc2ccc(F)cc2)cc1	i	-5.3*	i	i	i	i	i	i	62%*	i	i
O=C(CSc1n[nH]c(-c2cccs2)n1)NCc1cccs1	i	-6.8*	i	i	i	.	.	.	.	i	i	TRPC4 spec 2=i;TRPC4 spec=i;HEK293 MPD ctr 2-1=i;HEK293 MPD ctr-1=i
COc1ccc(C(=O)N2CCN(C(=O)C3COc4ccccc4O3)CC2)cc1OC (stereo unspecified)	i	i	i	i	i	.	.	.	.	.	.
C(=N\Nc1nc2ccccc2[nH]1)/c1c[nH]c2ccccc12	i	-9.7*	i	i	i	-105%*	i	-26%*	74%*	56%*	i
Cc1ccc2c(c1)CCCN2C(=O)NC1CCCCC1	i	-6.9*	i	i	i	.	.	.	.	i	i	TRPC4 spec 2=i;TRPC4 spec=i;HEK293 MPD ctr 2-1=i;HEK293 MPD ctr-1=i
O=C(CN1CCN(c2ncccn2)CC1)NCc1ccccc1	i	i	i	i	i	.	.	.	.	.	.
CC(C)(C)C1CCC(=O)N(CCSc2ccccc2)CC1 (stereo unspecified)	i	-5.2*	i	i	i	190%*	i	44%*	i	i	.
Cc1cc(=O)c2ccc(C(F)(F)F)cc2[nH]1	i	i	i	i	i	.	.	.	.	.	.
Cc1cc2nc(C)n(CCCNC(=O)Nc3ccc(F)cc3)c2cc1C	i	i	i	i	i	.	.	.	.	.	.
CC1CCN(Cc2ccc(NC(=O)CC3Oc4ccccc4NC3=O)cc2)CC1 (stereo unspecified)	i	-10*	i	i	i	.	.	.	.	81%*	i	TRPC4 spec 2=i;TRPC4 spec=i;HEK293 MPD ctr 2-1=-8.0%*;HEK293 MPD ctr-1=i
Cc1cc(C)cc(CN2CCC(Oc3ccc(C(=O)N4CCCC4)cc3)CC2)c1	i	i	i	i	i	.	.	.	.	.	.
CC(=O)c1c(C(C)=O)c(C)n(NC(=O)c2ccccc2Cl)c1C	i	i	i	i	i	.	.	.	.	.	.
COc1ccc(NC(=O)C2CCCN(S(=O)(=O)c3cccnc3)C2)c(OC)c1 (stereo unspecified)	i	i	i	i	i	.	.	.	.	.	.
CCc1ccc(NC(=O)C2=CC(c3ccc(OC)c(OC)c3)=NS(=O)(=O)N2C)cc1	i	-5.7*	i	i	i	i	i	-18%*	66%*	i	i
CCN(CC)CCNC(=O)Cn1nc(Cc2ccncc2)c2ccccc2c1=O	i	-6.2*	i	i	i	i	i	i	i	i	i
O=C(NC1CCCCC1)C(c1ccc(F)cc1)N(Cc1ccco1)C(=O)Cn1nnc2ccccc21 (stereo unspecified)	i	i	i	i	i	.	.	.	.	.	.
CCN(CC)CC(=O)N1c2ccccc2Sc2ccccc21	i	i	i	i	i	.	.	.	.	.	.
Cc1ccc(C(C(=O)NC2CCCCC2)N(Cc2ccco2)C(=O)Cn2cnc3ccccc32)cc1 (stereo unspecified)	17*	i	i	i	i	i	i	122%*	i	i	30%*
CCOC(=O)C1(C)/C(=N/Nc2ccccc2OC)C(=O)C(=O)N1c1ccccc1 (stereo unspecified)	i	-8.1*	i	i	i	-226%*	i	-40%*	68%*	44%*	i
O=C(COC(=O)Cc1ccc(S(=O)(=O)N2CCOCC2)s1)NCc1ccc(Cl)cc1	i	i	i	i	i	.	.	.	.	.	.
SMILES	TRPC6 act	TRPC6 inhibitor	TRPC4 PAM	TRPC4 inh	TRPC4 act	HEK293 MPD ctr-2	HEK293 MPD ctr 2-2	TRPC4 ctr mod	TRPC4 ctr inh 2	TRPC6 inh conf	TRPC6 act conf	others
Cc1cc(C)n(-c2nnc(C)n2/N=C/c2ccccc2OCc2ccccc2Cl)n1	13*	i	i	i	i	474%*	i	85%*	i	i	116%*
COc1cc2c(cc1OC)C(c1ccc(-c3ccc(Cl)cc3Cl)o1)=NCC2	i	i	i	i	i	.	.	.	.	.	.
COc1ccc(N(Cc2cc3ccc(C)cc3[nH]c2=O)C(=O)c2ccco2)cc1	i	i	i	i	i	.	.	.	.	.	.
O=C(CC1Sc2ccccc2NC1=O)OC(C(=O)NCCc1ccccc1)c1cccnc1 (stereo unspecified)	i	i	i	i	i	.	.	.	.	.	.
Cc1cccc([C@@H]2[C@@H]3C(=O)N(Cc4ccccc4)C(=O)[C@@H]3[C@]3(C)C(=O)N(c4ccc(C(F)(F)F)cc4)C(=O)N23)c1	i	i	i	i	i	.	.	.	.	.	.
Cc1ccc2nc(N(CCCN(C)C)C(=O)c3ccc(Br)s3)sc2c1	i	i	i	i	i	.	.	.	.	.	.
COc1ccc(-c2nc3ccc(C)cn3c2NCc2ccc3c(c2)OCO3)cc1	i	i	i	i	i	.	.	.	.	.	.
